The text below walks through data of ChEMBL document CHEMBL1641443, “Design, synthesis and biological evaluation of small molecule inhibitors of CD4-gp120 binding based on virtual screening” (Bioorg Med Chem, 2011).

Assay [1] has as its target Envelope glycoprotein gp160 (Human immunodeficiency virus type 1 group M subtype B (isolate YU-2)(HIV-1), UniProt P35961). The assay can be described thus: Binding affinity to HIV1 YU2 gp120 by isothermal titration calorimetry assay. Also on record: species or system Human immunodeficiency virus type 1 (isolate YU2). Conditions: read-out: Kd. The procedure, abridged:
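ITC at 25 °C. Cell held gp120 at about 2 μM in PBS pH 7.4 with 2% DMSO. Heat per injection taken from the integrated signal. Kd from a single run unless noted otherwise.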

Assay [2] deals with Human immunodeficiency virus 1. The assay can be described thus: Antiviral activity against recombinant HIV1 YU2 in Cf2Th-CCR5 cells assessed as viral infectivity by luciferase assasy relative to JRC-II-191. In kind it is functional, isolate YU2.

Turning to `CCCN1CCCC(NC(=O)C(=O)Nc2ccc(Cl)c(F)c2)C1` (stereo not drawn), the Kd (commonly the free concentration of one partner at which half of the binding sites on the other are occupied at equilibrium, for simple one-to-one binding) in assay [1] came out at 3.3 µM. Moreover, the “fold change (FC)” value in assay [2] turned out to be 0.5.
Turning to `CC1(C)CC(CNC(=O)C(=O)Nc2ccc(Cl)c(F)c2)CC(C)(C)N1`, in assay [1], the Kd is 2.2 µM. The “fold change (FC)” value in assay [2] is listed as 0.09.
In the case of `CN1CCC(NC(=O)C(=O)Nc2ccc(Cl)c(F)c2)CC1`, the dissociation constant Kd in assay [1] came out at 9.4 µM. For the same compound, in assay [2], the “fold change (FC)” value came to 0.1.
For `CCCN1CCC(NC(=O)C(=O)Nc2ccc(Cl)c(F)c2)CC1` the same measures were 4.2 µM and 0.2.
In the same order, the values of `CC(C)N1CCC(NC(=O)C(=O)Nc2ccc(Cl)c(F)c2)CC1` are 1.9 µM and 0.
For `O=C(NCC1CCNCC1)C(=O)Nc1ccc(Cl)c(F)c1` the same measures were 3 µM and 0.
As for `CN1CCC(CNC(=O)C(=O)Nc2ccc(Cl)c(F)c2)CC1`, the Kd in assay [1] was found to be 4.3 µM. Besides, the “fold change (FC)” value in assay [2] came out at 0.3.
For the compound `CC1(C)CC(NC(=O)C(=O)Nc2ccc(Cl)c(F)c2)CC(C)(C)O1`, the Kd in assay [1] is 1 µM. Moreover, in assay [2], the “fold change (FC)” value was found to be 0.
In the same order, the values of `CN1CCCC(NC(=O)C(=O)Nc2ccc(Cl)c(F)c2)C1` (stereo not drawn) are 4.2 µM and 0.7.
In the same order, the values of `CN1CCCC(CNC(=O)C(=O)Nc2ccc(Cl)c(F)c2)C1` (stereo not drawn) are 2.5 µM and 0.3.
In the same order, the values of `CC(C)N1CCCCC1CCNC(=O)C(=O)Nc1ccc(Cl)c(F)c1` (stereo not drawn) are 2.3 µM and 0.
As to `Cc1n[nH]c(C)c1CNC(=O)C(=O)Nc1ccc(Cl)c(F)c1`, the Kd in assay [1] was determined as 4 µM. In addition, the “fold change (FC)” value in assay [2] stood at 0.1.
In the same order, the values of `O=C(NC[C@@]12CCC[C@@H]1CNC2)C(=O)Nc1ccc(Cl)c(F)c1` are 3.1 µM and 0.
In the same order, the values of `O=C(NCC1NCCc2ccccc21)C(=O)Nc1ccc(Cl)c(F)c1` (stereo not drawn) are 1.2 µM and 0.6.
